Published values collected from several papers.
Lines come from different studies, so protocols differ.
Effect on: enzyme activity
Action: inhibitor
EGFR: Epidermal growth factor receptor (EGFR, Homo sapiens, UniProt P00533)
EGFR L858R/T790M: Epidermal growth factor receptor (EGFR, Homo sapiens, UniProt P00533, L858R/T790M)

SMILES | target | assay | conditions | IC50 [nM]
Nc1ccc(-c2csc(Nc3ccc4c(O)ncnc4c3)n2)cc1 | EGFR | ELISA | – | 14.2
CN1CCN(C/C=N/NC(=O)Nc2cc3c(Nc4ccc(F)c(Cl)c4)ncnc3cc2O[C@H]2CCOC2)CC1 | EGFR L858R/T790M | – | – | 11.6
C=C(Cl)C(=O)Nc1cc(Nc2nc(N3CCOCC3)c3sccc3n2)c(OC)cc1N(C)CCN(C)C | Epidermal growth factor receptor (EGFR, Homo sapiens, UniProt P00533, C797S/L858R/T790M) | ELISA | – | > 1000
COCCOc1cc2ncnc(Nc3ccc(OCCCn4ccnc4[N+](=O)[O-])c(Cl)c3)c2cc1OCCOC | EGFR | FRET | – | 400
COc1ccc(-c2nn(-c3ccc(S(C)(=O)=O)cc3)cc2C=N/N=c2\[nH]c(-c3ccc([N+](=O)[O-])cc3)cs2)cc1 | Epidermal growth factor receptor (EGFR, Homo sapiens, UniProt P00533, L858R) | – | – | 31
C=C(Cl)C(=O)Nc1cc(Nc2nc(Nc3cnn(C)c3)c3sccc3n2)c(OC)cc1N1CCN(C)CC1 | EGFR | ELISA | – | > 1000
COc1ccc2c(Oc3ccc4c(C(=O)Nc5ccccc5N)cccc4c3)ccnc2c1 | EGFR | – | – | > 500
OCc1ccc(Nc2ccc3c(Nc4cccc(C(F)(F)F)c4)ncnc3c2)cc1 | EGFR | radiometric | – | 2.53
C=CC(=O)Nc1cc(Nc2nccc(-c3cn(C4CC4)c4ccccc34)n2)c(OC)cc1N(C)CCN(C)C | Epidermal growth factor receptor (EGFR, Homo sapiens, UniProt P00533, L861Q) | TR-FRET | – | 1.07
Oc1ncnc2cc(Nc3nc(-c4ccc(C(F)(F)F)cc4)cs3)ccc12 | EGFR | ELISA | – | 2.17
O=C(N/N=C/c1cccn1CCCN1CCCCC1)Nc1cc2c(Nc3ccc(F)c(Cl)c3)ncnc2cc1O[C@H]1CCOC1 | EGFR L858R/T790M | – | – | 11.4
COc1cc2ncnc(NCc3cccs3)c2cc1OC | EGFR | mobility shift | – | 35
C=C(Cl)C(=O)Nc1cc(Nc2nc(Nc3cnn(C)c3)c3sccc3n2)c(OC)cc1N(C)CCN(C)C | EGFR | ELISA | – | 100
COc1cc2ncnc(Nc3ccc(F)c(Cl)c3)c2cc1NC(=O)N/N=C/c1cccn1CCCN(C)C | EGFR | – | – | 1.2
COC(=O)/C=C/c1ccc2ncnc(Nc3cccc(C(F)(F)F)c3)c2c1 | EGFR | radiometric | – | 19.1
CC(C)Cc1ccc(-c2nn(-c3ccc(S(C)(=O)=O)cc3)cc2/C=N/N=c2\[nH]c(-c3ccc([N+](=O)[O-])cc3)cs2)cc1 | EGFR L858R/T790M | – | – | 164

SMILES | target | assay | conditions | IC50 [nM]
O=[N+]([O-])c1ccc(-c2csc(Nc3ccc4c(O)ncnc4c3)n2)cc1 | EGFR | ELISA | – | 2.93
O=C(N/N=C/CN1CCOCC1)Nc1cc2c(Nc3ccc(F)c(Cl)c3)ncnc2cc1O[C@H]1CCOC1 | EGFR L858R/T790M | – | – | 14.3
C=CC(=O)Nc1cc(Nc2nccc(Nc3cc(Cl)c(F)cc3C(C)(C)O)n2)c(OC)cc1N1CC[C@@H](N(C)C)C1 | EGFR L858R/T790M | – | with preincubation | 13
CCN(CC)CCCn1cccc1/C=N/NC(=O)Nc1cc2c(Nc3ccc(F)c(Cl)c3)ncnc2cc1O[C@H]1CCOC1 | EGFR L858R/T790M | – | – | 12.8
COc1cc2ncnc(NCCSc3ccc(Cl)cc3)c2cc1OC | EGFR | mobility shift | – | 320
COc1cc2ncnc(Nc3ccc(F)c(Cl)c3)c2cc1NC(=O)N/N=C/c1cccn1CCN(C)C | EGFR L858R/T790M | – | – | 21.7
COc1cc2ncnc(Nc3ccc(OCCCn4ccnc4[N+](=O)[O-])c(Cl)c3)c2cc1OCCCN1CCOCC1 | EGFR | FRET | – | 180
CN(C)C/C=N/NC(=O)Nc1cc2c(Nc3ccc(F)c(Cl)c3)ncnc2cc1O[C@H]1CCOC1 | EGFR L858R/T790M | – | – | 15.4
CCC(=O)Nc1cc(Nc2nc(N3CCc4sccc4C3)c3cccnc3n2)c(OC)cc1N1CCSCC1 | EGFR L858R/T790M | ELISA | – | > 1000
COc1cc2c(Nc3ccc(OCCCn4ccnc4[N+](=O)[O-])c(Cl)c3)ncnc2cc1OCCCN1CCOCC1 | EGFR | FRET | – | 330
C=CC(=O)Nc1cc(Nc2nc(N3CCc4sccc4C3)c3cccnc3n2)c(OC)cc1N1CCC(N(C)C)CC1 | EGFR | ELISA | – | > 1000
COc1ccc(-c2nn(-c3ccc(S(C)(=O)=O)cc3)cc2/C=N/N=c2\[nH]c(-c3ccc(Br)cc3)cs2)cc1 | EGFR L858R/T790M | – | – | 31
Oc1ccc(-c2csc(Nc3ccc4c(O)ncnc4c3)n2)cc1 | EGFR | ELISA | – | 16.3
O=C(N/N=C/c1cccn1CCN1CCOCC1)Nc1cc2c(Nc3ccc(F)c(Cl)c3)ncnc2cc1O[C@H]1CCOC1 | EGFR | – | – | 0.6
C=C(Cl)C(=O)Nc1cc(Nc2nc(N3CCc4sccc4C3)c3sccc3n2)c(OC)cc1N(C)CCN(C)C | EGFR L858R/T790M | ELISA | – | 13
